Measurements published in ChEMBL document CHEMBL1137941, “Doxorubicin prodrug on the basis of tert-butyl cephalosporanate sulfones” (Bioorg Med Chem Lett, 2004).
Values after ≈ are worked out from the molar mass of the structure shown.

How the values were obtained:
N2a [1] = test: In vitro cytotoxic concentration against mouse neuroblastoma (neuro 2A) using MTT coloration; assay type: functional, cell-based
MG-22A [2] = test: In vitro inhibitory activity against mouse hepatoma cell line (MG-22A) using CV coloration; assay type: functional, cell-based
Mus musculus [3] = test: Physiological change in cardiomyocytes after the treatment of male JRC healthy mice by the administration of compound at dose of 1.5 mg/kg/day cells isolated on the 9th day by using CB assay; assay type: functional
Summary of the method: (§1)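 Male JRC mice, healthy or bearing Sarcoma S-180, were dosed on days 1, 2, 3, 4 and 7. Cardiomyocytes were isolated on day 9 and resuspended in DMEM with 4% FBS, 2 mM glutamine, 13 mM NaHCO₃, 10 mM HEPES and streptomycin. After 4 h at 37° (95% air/5% CO₂), serum was omitted. Intracellular peptide was read by Coomassie Blue and mitochondrial redox by MTT, against cells from untreated animals.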

B16 [4] = test: Growth inhibitory effect when administered at dose of 1.5 mg/kg/day given in the schedule of 1,2,3,4,7 day against (B16) mouse melanoma at eleventh day was determined; assay type: functional; conditions: B16, read-out: Inhibition
Summary of the method: (§2)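 Mice given the agent on days 1, 2, 3, 4 and 7. Doxorubicin was given in physiological solution (0.9% NaCl, pH 6.2). Prodrugs were given in the same solution with 2% DMSO and 0.3% agarose. Tumour growth inhibition (%) was read on fixed days against a vehicle-treated control; in the 2.0 mg/kg/day series, controls received physiological solution only. Negative values mean tumour growth was activated.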

CCRF S-180 [5] = test: Growth inhibitory effect administered at dose of 1.5 mg/kg/day given in the schedule of 1,2,3,4,7 day against Sarcoma S-180 tumor transplanted in male JRC mice at fourteenth day was determined; assay type: functional; conditions: Mus musculus, in the assay text read “ninth day” for “fourteenth day”; summary of the method: as §2
B16 [6] = test: Growth inhibitory effect when administered at dose of 1.5 mg/kg/day given in the schedule of 1,2,3,4,7 day against (B16) mouse melanoma at fourteenth day was determined; assay type: functional; conditions: B16, read-out: Inhibition; summary of the method: as §2
HT-1080 [7] = test: In vitro cytotoxic concentration against human fibrosarcoma cell line (HT1080) using MTT coloration; assay type: functional, cell-based
B16 [8] = test: Growth inhibitory effect when administered at dose of 5.0 mg/kg/day given in the schedule of 1,2,3,4,7 day against (B16) mouse melanoma at eleventh day was determined; assay type: functional; summary of the method: as §2
Mus musculus [9] = test: Physiological change in cardiomyocytes after the treatment of male JRC mice with transplanted sarcoma S-180 by the administration of compound at dose of 1.5 mg/kg/day cells isolated on the 9th day by using MTT assay; assay type: functional; summary of the method: as §1
B16 [10] = test: In vitro inhibitory activity against mouse melanoma cell line (B16) using CV coloration; assay type: functional, cell-based
Mus musculus [11] = test: Physiological change in cardiomyocytes after the treatment of male JRC healthy mice by the administration of compound at dose of 1.5 mg/kg/day cells isolated on the 9th day by using MTT assay; assay type: functional; summary of the method: as §1
B16 [12] = test: Growth inhibitory effect when administered at dose of 2.0 mg/kg/day given in the schedule of 1,2,3,4,7 day against (B16) mouse melanoma at eleventh day was determined; ND= No data; assay type: functional; summary of the method: as §2
CCRF S-180 [13] = test: Growth inhibitory effect when administered at dose of 2.0 mg/kg/day given in the schedule of 1,2,3,4,7 day against Sarcoma S-180 tumor transplanted in male JRC mice at fourteenth day was determined; assay type: functional, organism-based; conditions: Mus musculus
Mus musculus [14] = test: Physiological change in cardiomyocytes after the treatment of male JRC mice with transplanted sarcoma S-180 by the administration of compound at dose of 5.0 mg/kg/day cells isolated on the 9th day by using CB assay; assay type: functional; summary of the method: as §1
Mus musculus [15] = test: Physiological change in cardiomyocytes after the treatment of male JRC healthy mice by the administration of compound at dose of 5.0 mg/kg/day cells isolated on the 9th day by using CB assay; assay type: functional; summary of the method: as §1
Mus musculus [16] = test: Physiological change in cardiomyocytes after the treatment of male JRC mice with transplanted sarcoma S-180 by the administration of compound at dose of 5.0 mg/kg/day cells isolated on the 9th day by using MTT assay; assay type: functional; summary of the method: as §1
Mus musculus [17] = test: Physiological change in cardiomyocytes after the treatment of male JRC healthy mice by the administration of compound at dose of 5.0 mg/kg/day cells isolated on the 9th day by using MTT assay; assay type: functional; summary of the method: as §1
HT-1080 [18] = test: In vitro inhibitory activity against human fibrosarcoma cell line (HT1080) using CV coloration; assay type: functional, cell-based
Mus musculus [19] = test: Physiological change in cardiomyocytes after the treatment of male JRC mice with transplanted sarcoma S-180 by the administration of compound at dose of 1.5 mg/kg/day cells isolated on the 9th day by using CB assay; assay type: functional; summary of the method: as §1
B16 [20] = test: Growth inhibitory effect when administered at dose of 5.0 mg/kg/day given in the schedule of 1,2,3,4,7 day against (B16) mouse melanoma at fourteenth day was determined; assay type: functional; summary of the method: as §2
CCRF S-180 [21] = test: Growth inhibitory effect administered at dose of 1.5 mg/kg/day given in the schedule of 1,2,3,4,7 day against Sarcoma S-180 tumor transplanted in male JRC mice at eleventh day was determined; assay type: functional; conditions: Mus musculus, in the assay text read “seventh day” for “eleventh day”; summary of the method: as §2
B16 [22] = test: Growth inhibitory effect when administered at dose of 2.0 mg/kg/day given in the schedule of 1,2,3,4,7 day against (B16) mouse melanoma at fourteenth day was determined; assay type: functional; summary of the method: as §2
B16 [23] = test: In vitro cytotoxic concentration against mouse melanoma cell line (B16) using MTT coloration; assay type: functional, cell-based
CCRF S-180 [24] = test: Growth inhibitory effect when administered at dose of 5.0 mg/kg/day given in the schedule of 1,2,3,4,7 day against Sarcoma S-180 tumor transplanted in male JRC mice at fourteenth day was determined; assay type: functional, Mus musculus; summary of the method: as §2
N2a [25] = test: In vitro inhibitory activity against mouse neuroblastoma (neuro 2A) using CV coloration; assay type: functional, cell-based
MG-22A [26] = test: In vitro cytotoxic concentration against mouse hepatoma cell line (MG-22A) using MTT coloration; assay type: functional, cell-based
CCRF S-180 [27] = test: Growth inhibitory effect administered at dose of 5.0 mg/kg/day given in the schedule of 1,2,3,4,7 day against Sarcoma S-180 tumor transplanted in male JRC mice at fourteenth day was determined; assay type: functional; conditions: Mus musculus; summary of the method: as §2
CCRF S-180 [28] = test: Growth inhibitory effect administered at dose of 5.0 mg/kg/day given in the schedule of 1,2,3,4,7 day against Sarcoma S-180 tumor transplanted in male JRC mice at eleventh day was determined; assay type: functional; conditions: Mus musculus; summary of the method: as §2
B16 [29] = test: Growth inhibitory effect administered at dose of 5.0 mg/kg/day given in the schedule of 1,2,3,4,7 day against (B16) mouse melanoma at eleventh day was determined; assay type: functional; summary of the method: as §2
B16 [30] = test: Growth inhibitory effect administered at dose of 1.5 mg/kg/day given in the schedule of 1,2,3,4,7 day against (B16) mouse melanoma at eleventh day was determined; assay type: functional; summary of the method: as §2
B16 [31] = test: Growth inhibitory effect administered at dose of 5.0 mg/kg/day given in the schedule of 1,2,3,4,7 day against (B16) mouse melanoma at fourteenth day was determined; assay type: functional; summary of the method: as §2
B16 [32] = test: Growth inhibitory effect administered at dose of 1.5 mg/kg/day given in the schedule of 1,2,3,4,7 day against (B16) mouse melanoma at fourteenth day was determined; assay type: functional; summary of the method: as §2

Structure (SMILES)	IC50 (N2a [1]) [µg/mL]	IC50 (MG-22A [2]) [µg/mL]	Activity (Mus musculus [3])	IC50 (HT-1080 [7]) [µg/mL]	Activity (Mus musculus [9])	IC50 (B16 [10]) [µg/mL]	Activity (Mus musculus [11])	Activity (Mus musculus [14])	Activity (Mus musculus [15])	Activity (Mus musculus [16])	Activity (Mus musculus [17])	IC50 (HT-1080 [18]) [µg/mL]	Activity (Mus musculus [19])	IC50 (B16 [23]) [µg/mL]	IC50 (N2a [25]) [µg/mL]	IC50 (MG-22A [26]) [µg/mL]	further results
COc1cccc2c1C(=O)c1c(O)c3c(c(O)c1C2=O)C[C@@](O)(C(=O)CO)C[C@@H]3O[C@H]1C[C@H](N)C(O)[C@H](C)O1 (single isomer, unassigned) [DOXORUBICIN]	< 0.001	< 0.001	83	0.31 (≈ 0.57 µM)	114	0.001 (≈ 0.00184 µM)	40	81	60	130	39	0.17 (≈ 0.313 µM)	90	< 0.001	0.004 (≈ 0.00736 µM)	0.73 (≈ 1.34 µM)	inhibition in vivo at 1.5 mg/kg/day (B16 [4]): 70%; inhibition in vivo at 1.5 mg/kg/day (CCRF S-180 [5]): 28%; inhibition in vivo at 1.5 mg/kg/day (B16 [6]): 60%; inhibition in vivo at 5 mg/kg/day (B16 [8]): 65%; inhibition in vivo at 2 mg/kg/day (B16 [12]): 25%; inhibition (CCRF S-180 [13]): Not detectable; inhibition in vivo at 5 mg/kg/day (B16 [20]): 75%; inhibition in vivo at 1.5 mg/kg/day (CCRF S-180 [21]): 7%; inhibition in vivo at 2 mg/kg/day (B16 [22]): 70%; Inhibition (CCRF S-180 [24]): 37%; inhibition in vivo at 5 mg/kg/day (CCRF S-180 [24]; Mus musculus, CCRF S-180, read-out: Inhibition): 37%
COc1cccc2c1C(=O)c1c(O)c3c(c(O)c1C2=O)C[C@@](O)(C(=O)CO)C[C@@H]3OC1C[C@H](NC(=O)OCC2=C(C(=O)OC(C)(C)C)N3C(=O)/C(=C/C(=O)OC(C)(C)C)[C@@H]3S(=O)(=O)C2)[C@@H](O)[C@H](C)O1 (some centres undefined)	0.04 (≈ 0.0406 µM)	0.07 (≈ 0.0711 µM)	87	0.5 (≈ 0.508 µM)	270	0.09 (≈ 0.0914 µM)	54	90	75	360	102	0.4 (≈ 0.406 µM)	92	0.5 (≈ 0.508 µM)	0.04 (≈ 0.0406 µM)	0.07 (≈ 0.0711 µM)	inhibition in vivo at 5 mg/kg/day (CCRF S-180 [27]): 22%; inhibition in vivo at 5 mg/kg/day (CCRF S-180 [28]): -10%; inhibition in vivo at 5 mg/kg/day (B16 [29]): 11%; inhibition in vivo at 1.5 mg/kg/day (B16 [30]): 13%; inhibition in vivo at 5 mg/kg/day (B16 [31]): 16%; inhibition in vivo at 1.5 mg/kg/day (B16 [32]): -49%
